This is an account of results in ChEMBL document CHEMBL1121936, “Apyrogenic, adjuvant-active N-acetylmuramyl-dipeptides” (1982).

Several values for one entry are separate records, joined by “and”; a condition that tells them apart may be missing. Identical values can stand only once.

Format in all cases: functional
Test [1] relates to Oryctolagus cuniculus. The experiment in a line: Febrile responses of compound was measured in rabbit after iv injection at the dose of 5 mg/kg. The essentials:
(§1)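 Rabbits (strain HYL A, 3–3.5 kg), three per specimen, per French/European pharmacopoeia. Compound dissolved in pyrogen-free isotonic saline and given iv, first at 1 mg/kg. Rectal temperature recorded continuously and automatically. A specimen was judged nonpyrogenic if no rabbit rose above 0.5 °C; such specimens then went on to 3, 5 and 10 mg/kg. ΔT reported per rabbit, with the mean.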

Test [2] deals with Oryctolagus cuniculus. Kind of test: Febrile responses of compound was measured in rabbit after iv injection at the dose of 1 mg/kg. The method, boiled down: as §1
The test system of test [3] is Oryctolagus cuniculus. The experiment in a line: Febrile responses of compound was measured in rabbit after iv injection at the dose of 3 mg/kg. The method, boiled down:
as §1

Test [4] deals with Mus musculus. The experiment in a line: Adjuvant activity was measured after sc administration in phosphate buffer saline (PBS) to mice with BSA and expressed as secondary response. The essentials:
(§2)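 Female Swiss mice, 5–6 weeks old. BSA antigen given sc in PBS: 0.5 mg to prime, then 0.1 mg one month later as boost. Glycopeptide (0.1 mg) given with the priming injection. Sera pooled on day 21 for the primary titer; on day 37 sera titrated individually for the secondary titer. Titer is log of highest serum dilution agglutinating BSA-coated sheep RBC (passive hemagglutination). Student's t test vs controls.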

Test [5] concerns Mus musculus. The experiment in a line: Adjuvant activity was measured after sc administration in phosphate buffer saline (PBS) to mice with BSA and expressed as primary response. The method, boiled down: as §2
The subject of test [6] is Klebsiella pneumoniae. The experiment in a line: Protective activity against Klebsiella pneumoniae was measured as number of survivors to the number of total animals used; 10/24.
In test [7] the test system is Klebsiella pneumoniae. The experiment in a line: Protective activity against Klebsiella pneumoniae was measured as difference between the percentage of survivors in treated group and its respective control group. Also noted: concentration or dose not given beside the values. The method, boiled down: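 Mice, 24 per group. Compound given iv at 100 μg on day 0; on day +1, intramuscular challenge with 10^4 K. pneumoniae. Mortality followed from day 1 to day 15. Protection is the percentage of survivors in the treated group minus that in its control group at day +15.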

The test system of test [8] is Oryctolagus cuniculus. Kind of test: Febrile responses of compound was measured in rabbit after iv injection at the dose of 10 mg/kg. The essentials: as §1
Test [9] relates to Klebsiella pneumoniae. The experiment in a line: Protective activity against Klebsiella pneumoniae was measured as number of survivors to the number of total animals used; 0/24.
Test [10] concerns Klebsiella pneumoniae. Kind of test: Protective activity against Klebsiella pneumoniae was measured as number of survivors to the number of total animals used; 16/24.
The subject of test [11] is Klebsiella pneumoniae. Kind of test: Protective activity against Klebsiella pneumoniae was measured as number of survivors to the number of total animals used; 7/24.
The test system of test [12] is Klebsiella pneumoniae. Kind of test: Protective activity against Klebsiella pneumoniae was measured as number of survivors to the number of total animals used; 3/24.
The subject of test [13] is Klebsiella pneumoniae. Kind of test: Protective activity against Klebsiella pneumoniae was measured as number of survivors to the number of total animals used; 4/24.
In test [14] the test system is Klebsiella pneumoniae. The experiment in a line: Protective activity against Klebsiella pneumoniae was measured as number of survivors to the number of total animals used; 8/24.
The subject of test [15] is Klebsiella pneumoniae. The experiment in a line: Protective activity against Klebsiella pneumoniae was measured as number of survivors to the number of total animals used;15/24.

For the molecule `COC(=O)CC[C@H](NC(=O)[C@H](C)NC(=O)[C@@H](C)OC1C(O)C(CO)OC(O)C1NC(C)=O)C(=O)OC` (stereo partly specified), the “Delta T” value in the test on Oryctolagus cuniculus [1] (5 mg/kg) is 1.1 °C and 0.9 °C; in the test on Oryctolagus cuniculus [2] (1 mg/kg), 0.33 °C and 0.13 °C; with Oryctolagus cuniculus [3] (3 mg/kg) it was 0.4 °C and 0.17 °C.
On to `CC(=O)NC1C(O)OC(CO)C(O)C1O[C@H](C)C(=O)N[C@@H](C)C(=O)N[C@@H](CCC(N)=O)C(=O)O` (stereo partly specified), for which the Secondary response with Mus musculus [4] amounted to 7.35. Also, the “Delta T” value with Oryctolagus cuniculus [2] was determined as 0.03 °C; with Oryctolagus cuniculus [3] it was 0.9 °C. For the same molecule, in the test with Mus musculus [5], the Primary response worked out at 2.97.
As for `CCCCCOC(=O)[C@H](CCC(N)=O)NC(=O)[C@H](C)NC(=O)[C@@H](C)OC1C(O)C(CO)OC(O)C1NC(C)=O` (stereo partly specified), in the test with Klebsiella pneumoniae [6], the Survivors came out at 10 N/total. In the test with Klebsiella pneumoniae [7], this molecule returned a Protection of 37%. Besides, in the test on Mus musculus [4], the Secondary response came to 7.8. For the same molecule, the figures for the “Delta T” value with Oryctolagus cuniculus [8], in the test with Oryctolagus cuniculus [2] and with Oryctolagus cuniculus [3] were 0.13 °C, 0.1 °C and 0.03 °C, respectively. Besides, the Primary response with Mus musculus [5] was determined as 1.64.
As to `CC(=O)NC1C(O)OC(CO)C(O)C1O[C@H](C)C(=O)N[C@@H](C)C(=O)N[C@@H](CCC(=O)O)C(=O)O` (stereo partly specified), the “Delta T” value with Oryctolagus cuniculus [2] (1 mg/kg) is 0.37 °C and 0.5 °C; in the test with Oryctolagus cuniculus [3] it was 0.8 °C.
With `CCOC(=O)[C@H](CCC(N)=O)NC(=O)[C@H](C)NC(=O)[C@@H](C)OC1C(O)C(CO)OC(O)C1NC(C)=O` (stereo partly specified), the Protection in the test with Klebsiella pneumoniae [7] worked out at 0%. Also, the Secondary response in the test on Mus musculus [4] is given as 9.53. In addition, the “Delta T” value is 0.47 °C and 0.32 °C in the test on Oryctolagus cuniculus [8] (10 mg/kg); 0.23 °C in the test on Oryctolagus cuniculus [2]; 0.03 °C in the test with Oryctolagus cuniculus [3]. Moreover, in the test on Mus musculus [5], the Primary response turned out to be 4.64. The same molecule displayed a Survivors in the test on Klebsiella pneumoniae [9] of 0 N/total.
Regarding `CC(=O)NC1C(O)OC(CO)C(O)C1O[C@H](C)C(=O)N[C@@H](C)C(=O)N[C@@H](CCC(N)=O)C(N)=O` (stereo partly specified), the “Delta T” value came to 0.67 °C in the test on Oryctolagus cuniculus [1], 0.1 °C in the test on Oryctolagus cuniculus [2] and 0.2 °C in the test on Oryctolagus cuniculus [3].
In the test with Klebsiella pneumoniae [7], `CCCCOC(=O)[C@H](CCC(N)=O)NC(=O)[C@H](C)NC(=O)[C@@H](C)OC1C(O)C(CO)OC(O)C1NC(C)=O` (stereo partly specified) gave a Protection of 63%. In addition, the Secondary response in the test with Mus musculus [4] came to 8.43. Also, the “Delta T” value came out at 0.3 °C in the test with Oryctolagus cuniculus [8], 0.03 °C with Oryctolagus cuniculus [2] and 0.26 °C in the test with Oryctolagus cuniculus [3]. Besides, the Primary response with Mus musculus [5] was found to be 4.21. The Survivors with Klebsiella pneumoniae [10] is 16 N/total.
Take `CCCOC(=O)[C@H](CCC(N)=O)NC(=O)[C@H](C)NC(=O)[C@@H](C)OC1C(O)C(CO)OC(O)C1NC(C)=O` (stereo partly specified): in the test on Klebsiella pneumoniae [11], the Survivors was determined as 7 N/total. The Protection with Klebsiella pneumoniae [7] is 25%. For the same molecule, in the test with Mus musculus [4], the Secondary response is reported as 9.52. For the same molecule, the Delta T with Oryctolagus cuniculus [8] came to 0.07 degrees C; in the test with Oryctolagus cuniculus [2] it was 0.2 °C; in the test with Oryctolagus cuniculus [3], 0.43 °C. In the test on Mus musculus [5], the Primary response is reported as 4.64.
Turning to `COC(=O)[C@H](CCC(N)=O)NC(=O)[C@H](C)NC(=O)[C@@H](C)OC1C(O)C(CO)OC(O)C1NC(C)=O` (stereo partly specified), the Survivors in the test on Klebsiella pneumoniae [12] is given as 3 N/total. For the same molecule, the Protection with Klebsiella pneumoniae [7] worked out at 8%. In addition, in the test with Mus musculus [4], the Secondary response came to 8.72. Besides, the results for the “Delta T” value in the test with Oryctolagus cuniculus [8], in the test on Oryctolagus cuniculus [2] and in the test on Oryctolagus cuniculus [3] were 0.1 °C, 0.1 °C and 0.23 °C, respectively. Also, in the test with Mus musculus [5], the Primary response is given as 3.85.
The molecule `CCCCCCCCCCOC(=O)[C@H](CCC(N)=O)NC(=O)[C@H](C)NC(=O)[C@@H](C)OC1C(O)C(CO)OC(O)C1NC(C)=O` (stereo partly specified) came in with a Protection in the test with Klebsiella pneumoniae [7] of 12%. Besides, in the test on Mus musculus [4], the Secondary response stood at 9.1. The same molecule returned a Survivors with Klebsiella pneumoniae [13] of 4 N/total. Further, the “Delta T” value came to 0.23 °C in the test on Oryctolagus cuniculus [8], 0.2 °C in the test on Oryctolagus cuniculus [2] and 0.17 °C with Oryctolagus cuniculus [3]. Besides, the Primary response in the test on Mus musculus [5] is 3.64.
In the test with Klebsiella pneumoniae [7], `CCCCCCOC(=O)[C@H](CCC(N)=O)NC(=O)[C@H](C)NC(=O)[C@@H](C)OC1C(O)C(CO)OC(O)C1NC(C)=O` (stereo partly specified) yielded a Protection of 29%. For the same molecule, in the test with Mus musculus [4], the Secondary response is listed as 7.71. In addition, the “Delta T” value with Oryctolagus cuniculus [8] is 0.13 °C; with Oryctolagus cuniculus [2] it was 0.13 °C; with Oryctolagus cuniculus [3] it was 0.2 °C. Moreover, the Primary response with Mus musculus [5] worked out at 2.75. Also, the Survivors in the test with Klebsiella pneumoniae [14] came to 8 N/total.
As for `CC(=O)N[C@H]1C(O)O[C@H](CO)[C@@H](O)[C@@H]1O[C@H](C)C(=O)N[C@@H](C)C(=O)N[C@H](CCC(=O)O)C(N)=O` (stereo partly specified) [MURAMYL DIPEPTIDE], the Protection in the test on Klebsiella pneumoniae [7] is recorded as 58%. Also, the Secondary response with Mus musculus [4] is recorded as 8.34. In addition, the “Delta T” value in the test with Oryctolagus cuniculus [2] came to 0.76 °C. In the test on Mus musculus [5], the Primary response worked out at 3.64. In addition, in the test on Klebsiella pneumoniae [15], the Survivors is 15 N/total.
